This is a sample that favours compounds with a hit; in the whole collection about 3.7% have one here.
Kir21 inh = blocks the mouse Kir2.1 inward-rectifier potassium channel | 310,000 compounds, 0.85% hits | B-score at 10 µM | AID 1672 | P35561 | HEK293-Kir2.1, FluxOR thallium flux fluorescence; hits give low values;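 active means fluorescence ratio B-score at or below minus 3 SD of library scores, with starting-brightness B-score within 2 SD, cut at about -4.2 in these data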;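 further: channel flux triggered by added potassium and thallium sulfate stimulus; B-score of peak minus minimum fluorescence over baseline after thallium stimulus; more negative B-score means stronger Kir2.1 block with less thallium influx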
hERG protect = shields human hERG channel from block by proarrhythmic agents; 310,000 compounds, 0.51% hits; activation (rescue from dofetilide block), less the hit threshold, % at 10 µM; Q12809; CHO-hERG, FluxOR thallium flux, dofetilide IC70 present;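 active means activation above the mean of controls blocked by dofetilide plus 5 SD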;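 further: thallium influx through hERG after potassium depolarization seen as dye fluorescence rise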
KCNK3 inh = human KCNK3 channel inhibition, primary screen; CHO-KCNK3 thallium flux, FluxOR fluorescence; hits give low values; B-score at 10 µM; 340,000 compounds, 0.84% hits;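 active means B-score under library mean minus 4 SD, starting fluorescence ratio at most library mean plus 5 SD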;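 further: more negative B-score means stronger inhibition of thallium flux through KCNK3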
Target sequence (O14649 whole entry, looked up): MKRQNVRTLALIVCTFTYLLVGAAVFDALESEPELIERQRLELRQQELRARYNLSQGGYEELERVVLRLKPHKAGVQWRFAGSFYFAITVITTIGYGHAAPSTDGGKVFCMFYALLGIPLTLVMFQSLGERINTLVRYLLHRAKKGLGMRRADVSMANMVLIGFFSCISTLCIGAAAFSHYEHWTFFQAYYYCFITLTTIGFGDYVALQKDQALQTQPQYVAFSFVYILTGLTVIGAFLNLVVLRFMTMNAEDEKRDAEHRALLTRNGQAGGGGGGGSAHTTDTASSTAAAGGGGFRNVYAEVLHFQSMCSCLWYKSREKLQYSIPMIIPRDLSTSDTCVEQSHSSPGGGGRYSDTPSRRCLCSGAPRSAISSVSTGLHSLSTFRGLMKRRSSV
KCNQ1 inh = blocks the human KCNQ1 potassium channel; P51787; CHO-K1 KCNQ1, FluxOR thallium flux fluorescence; hits give high values; B-score at 10 µM; 310,000 compounds, 1.3% hits;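 active means compounds whose thallium flux B-score, printed positive for inhibition, exceeds three library SD while starting fluorescence stays within three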;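 further: channel opened by potassium depolarization with thallium stimulus after 20 min compound exposure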
KCNK9 block = blocks the human KCNK9 two-pore domain potassium channel. Q9NPC2. HEK293 KCNK9, FluxOR thallium flux fluorescence; hits give low values. B-score at 10 µM. 310,000 compounds, 1.2% hits. AID 488922;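 active means ratio B-score over 3 SD below the library mean, with starting fluorescence within 5 SD of its mean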;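 further: negative B-score means less thallium flux so channel inhibition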
Target sequence (Q9NPC2 whole entry, looked up, the tested form may be a part): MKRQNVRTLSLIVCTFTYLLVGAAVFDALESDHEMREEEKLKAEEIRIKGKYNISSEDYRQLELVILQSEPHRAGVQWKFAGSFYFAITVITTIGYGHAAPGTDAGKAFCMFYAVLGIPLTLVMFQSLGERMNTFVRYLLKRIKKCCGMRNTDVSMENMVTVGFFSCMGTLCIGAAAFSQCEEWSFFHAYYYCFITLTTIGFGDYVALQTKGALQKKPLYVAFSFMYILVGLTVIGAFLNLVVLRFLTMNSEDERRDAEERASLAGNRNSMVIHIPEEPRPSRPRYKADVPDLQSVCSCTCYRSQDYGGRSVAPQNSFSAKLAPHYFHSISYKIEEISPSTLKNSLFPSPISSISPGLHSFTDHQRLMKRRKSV
KCNQ1 act = potentiators or activators of human KCNQ1 potassium channel; P51787; B-score at 10 µM; AID 2648; CHO-K1 KCNQ1, thallium flux FluxOR fluorescence; hits give high values; 310,000 compounds, 0.35% hits;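 active means fluorescence ratio B-score, a plate-corrected score, at least three library SD, with initial intensity B-score within 5 SD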
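Medium – assay buffer, equal DMSO in all wells · Material – CHO-K1 cell line with stable KCNQ1 potassium channel expression · Signal – kinetic FluxOR thallium fluorescence, 10-s 1-Hz baseline, 110-s post-stimulus read · Compound – single concentration per compound, DMSO matched to controls · Schedule – 37 °C overnight plating, 90-min dark dye load, 20-min compound pretreatment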
KCNK9 inh conf = confirmation of human KCNK9 potassium channel inhibitors; HEK293 KCNK9 cells, FluxOR thallium flux fluorescence; 4,900 compounds, 43% hits; AID 492992; shares compounds with KCNK9 block; inhibition, % at 10 µM;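 active means thallium signal inhibited by more than 5 SD of the compound-free buffer control wells, on both duplicate plates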
Kir2-1 spec = selectivity of KCNK9 modulators against mouse Kir2.1; inhibition, % at 10 µM; 4,900 compounds, 4% hits; Kir2.1 cells, FluxOR thallium flux fluorescence; AID 492993; shares compounds with KCNK9 block;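 active means thallium signal drop more than 5 SD beyond the mean of the no-compound control wells, seen in both duplicate plates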;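 further: signal is fluorescence rise after thallium addition divided by baseline fluorescence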
HEK293 Tl ctr = non-induced cell nonspecific activity of KCNK9 modulators; shares compounds with KCNK9 block; non-induced KCNK9-HEK293, FluxOR thallium flux; inhibition, % at 10 µM; 4,900 compounds, 40% hits; AID 492997;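 active means thallium signal drop beyond 5 SD of the untreated control mean, on both duplicate plates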
KCNK3 confirm = human KCNK3 channel inhibition, confirmation assay; shares compounds with KCNK3 inh; CHO-KCNK3 thallium flux, FluxOR fluorescence; 0% buffer, 100% carvedilol maximal block; ratio percent of control, % at 10 µM; 2,400 compounds, 99% hits;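 active means ratio percent of control, averaged over triplicates, above buffer control mean plus 5 SD, cut at about 64% in these data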;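 further: ratio is the fluorescence rise from min to max over baseline after thallium stimulus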
KCNK3 noninduced = activity in cells without induced KCNK3 expression. thallium flux ratio (lower = more inhibition) at 10 µM. shares compounds with KCNK3 inh. non-induced KCNK3 parental cells, FluxOR thallium flux; hits give low values. AID 651747. 2,400 compounds, 40% hits;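 active means thallium flux ratio, averaged over three wells, more than 5 SD below the buffer control mean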;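 further: host cells are CHO cells without KCNK3 induction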
Each line names hits and unclear results; the compound was inactive in the other large screens (follow-up assays come after a bar, where shown).

CC1CCCCN1CCCNC(=O)c1ccc2nc(N3CCCCC3)sc2c1 (stereo not drawn)	none
O=C(CCCSc1nnnn1-c1cccc2ccccc12)c1ccc(F)cc1	KCNK3 inh -9.6, KCNK9 block -8.2 | KCNK9 inh conf inactive | Kir2-1 spec 34% | HEK293 Tl ctr inactive | KCNK3 confirm 102 | KCNK3 noninduced inactive
CC(=O)c1nccs1	none (no result: Kir21 inh, hERG protect, KCNQ1 inh, KCNK9 block, KCNQ1 act)
CC(Oc1ccc(Cl)cc1)c1ccnn1S(=O)(=O)c1ccc(Cl)cc1 (stereo not drawn)	KCNK3 inh -13, KCNK9 block -15 | KCNK9 inh conf 58% | Kir2-1 spec 44% | HEK293 Tl ctr 58% | KCNK3 confirm 114 | KCNK3 noninduced 0.16
Cc1ccc(C(=O)O/N=C/c2c(C(F)(F)F)nn(C)c2Sc2ccc(Cl)cc2)cc1	none | KCNK9 inh conf inactive | Kir2-1 spec inactive | HEK293 Tl ctr inactive
COc1ccc(C(=O)NC(=S)Nc2ccc3[nH]c(=O)[nH]c3c2)c(OC)c1	none
CCOCC(=O)Nc1cc(C(F)(F)F)ccc1Oc1cccc(Br)c1	KCNK9 block -12 | KCNK9 inh conf 74% | Kir2-1 spec inactive | HEK293 Tl ctr 54% | KCNK3 confirm 99 | KCNK3 noninduced inactive
O=C(Nc1nc2c(s1)CCCC2)c1nn(Cc2ccccc2)c(=O)c2ccccc12	KCNK3 inh -9, KCNK9 block -14 | KCNK9 inh conf 72% | Kir2-1 spec inactive | HEK293 Tl ctr inactive | KCNK3 confirm 101 | KCNK3 noninduced inactive
CCN1C(=O)/C(=C\c2ccco2)C(C(=O)OC)=C1C	none
O=C(c1ccccc1)c1ncc[nH]1	none
Cc1ccc(S(=O)(=O)c2nc(NCc3ccc4c(c3)OCO4)sc2Cl)cc1	KCNK9 block -11 | KCNK9 inh conf 42% | Kir2-1 spec 32% | HEK293 Tl ctr 42% | KCNK3 confirm 130 | KCNK3 noninduced 0.16
CCC(CO)Nc1ccc(-c2n[nH]c(=O)c3ccccc23)cc1[N+](=O)[O-] (stereo not drawn)	none
Cc1cccc(C)c1NC(=O)c1sccc1SCc1cccc(C(F)(F)F)c1	KCNK3 inh -9.4, KCNK9 block -14 | KCNK9 inh conf 56% | Kir2-1 spec 49% | HEK293 Tl ctr 45% | KCNK3 confirm 101 | KCNK3 noninduced 0.16
Clc1cccc(-c2nc(NCCN3CCOCC3)c3ccccc3n2)c1	none
CC(=O)Nc1sc(C)c(C)c1C(=O)OCCOc1ccccc1	KCNK3 inh -11, KCNK9 block -13 | KCNK9 inh conf 46% | Kir2-1 spec inactive | HEK293 Tl ctr 46% | KCNK3 confirm 125 | KCNK3 noninduced 0.13
CC(C)CN(Cc1cc(=O)oc2cc(-c3ccccc3)c(O)cc12)CC(C)C	KCNQ1 inh 11, KCNK9 block -10 | KCNK9 inh conf 53% | Kir2-1 spec inactive | HEK293 Tl ctr 27% | KCNK3 confirm 146 | KCNK3 noninduced 0.088
CCN(CC)CC(=O)Nc1sc(C)cc1C(=O)c1ccccc1	none
CC(C)(C)n1nnnc1C(c1cccs1)N(Cc1ccccc1)Cc1cccnc1 (stereo not drawn)	KCNK9 block -13 | KCNK9 inh conf 66% | Kir2-1 spec inactive | HEK293 Tl ctr 54% | KCNK3 confirm 118 | KCNK3 noninduced inactive
O=C(OCc1ccc2c(c1)OCO2)c1cccc(S(=O)(=O)N2CCCCC2)c1	KCNK3 inh -9.3, KCNK9 block -19 | KCNK9 inh conf 72% | Kir2-1 spec inactive | HEK293 Tl ctr 30% | KCNK3 confirm 114 | KCNK3 noninduced inactive
O=C(NC1CC1)c1cccc(NC(=O)c2cnn(-c3ccccc3)n2)c1	none (no result: Kir21 inh, hERG protect, KCNQ1 inh, KCNK9 block, KCNQ1 act)
CCOC(=O)c1c(-c2ccccc2)csc1NC(=O)CSc1nc(C)cc(C)n1	none | KCNK9 inh conf inactive | Kir2-1 spec inactive | HEK293 Tl ctr inactive
COc1cc2c(cc1OC)CN(C(=O)c1oc3ccccc3c1C)CC2	KCNK3 inh -10, KCNK9 block -9.9 | KCNK9 inh conf 34% | Kir2-1 spec inactive | HEK293 Tl ctr 33% | KCNK3 confirm 100 | KCNK3 noninduced inactive
Cc1ccc(/C(C#N)=C\c2ccc(N3CCOCC3)o2)cc1	KCNK3 inh -15, KCNQ1 inh 9, KCNK9 block -12 | KCNK9 inh conf 57% | Kir2-1 spec inactive | HEK293 Tl ctr 84% | KCNK3 confirm 168 | KCNK3 noninduced 0.044
Cc1c(C(=O)c2ccc(Cl)c(Cl)c2)cnc2cc3c(cc12)OCO3	KCNK3 inh -11, KCNK9 block -9.9 | KCNK9 inh conf 73% | Kir2-1 spec inactive | HEK293 Tl ctr 44% | KCNK3 confirm 100 | KCNK3 noninduced inactive
COC(=O)c1ccc(-c2noc(CN(C)CCC3CCCCO3)n2)cc1 (stereo not drawn)	none | KCNK9 inh conf inactive | Kir2-1 spec inactive | HEK293 Tl ctr inactive
O=C(CNc1ccccc1F)Nc1cccc2ccccc12	KCNK3 inh -14, KCNK9 block -12 | KCNK9 inh conf 49% | Kir2-1 spec inactive | HEK293 Tl ctr inactive | KCNK3 confirm 112 | KCNK3 noninduced 0.16
CCOC(=O)c1c(C)n(-c2ccc(OC)cc2)c2ccc(O)c(CN(C)C)c12	none
N#Cc1ccc(-c2ccco2)nc1SCC(=O)c1ccc(Cl)cc1	KCNK3 inh -13, KCNK9 block -8.3 | KCNK9 inh conf 44% | Kir2-1 spec inactive | HEK293 Tl ctr 38% | KCNK3 confirm 146 | KCNK3 noninduced 0.14
Cc1nnc(SCC(=O)Nc2cc(C(N)=O)cc(C(N)=O)c2)n1-c1ccccc1	none
CCNC(=O)CNC(=O)c1nn(Cc2ccccc2)c(=O)c2ccccc12	KCNK3 inh -13, KCNK9 block -10 | KCNK9 inh conf 60% | Kir2-1 spec inactive | HEK293 Tl ctr 24% | KCNK3 confirm 102 | KCNK3 noninduced inactive
COc1cc2c(c3oc(-c4ccccc4)cc(=O)c13)C=CC(C)(C)O2	KCNK3 inh -8.8, KCNK9 block -9.4 | KCNK9 inh conf 44% | Kir2-1 spec inactive | HEK293 Tl ctr inactive | KCNK3 confirm 122 | KCNK3 noninduced 0.14
CCCCNC(=O)C(C#N)c1nc2ccccc2nc1N1CCN(Cc2ccc3c(c2)OCO3)CC1 (stereo not drawn)	none (no result: Kir21 inh, hERG protect, KCNQ1 inh, KCNK9 block, KCNQ1 act)
CCCc1nc(SCC(=O)N2c3ccccc3CC2C)c2c(C)c(C)sc2n1 (stereo not drawn)	none | KCNK9 inh conf inactive | Kir2-1 spec inactive | HEK293 Tl ctr inactive
